{"source": "ChEMBL document CHEMBL2380287", "about": "“PEG mediated synthesis and pharmacological evaluation of some fluoro substituted pyrazoline derivatives as antiinflammatory and analgesic agents” (2013)", "data": [{"tested_on": "Rattus norvegicus", "test": "Analgesic activity in rat at 25 mg/kg, po after 60 mins by radiant heat tail flick method relative to control", "format": "functional", "conditions": "1 h", "summary_of_the_method": "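Rats, six per group, were dosed orally at 25 mg/kg. Analgesia was measured at 60 min by the radiant heat tail flick method and expressed as percentage analgesia. Animals were kept on a 12/12 h light/dark cycle with free access to water and standard pellet diet.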", "units": {"inhibition in vivo at 25 mg/kg": "%"}, "values": [{"smiles": "CC(=O)N1N=C(c2ccc(F)cc2)CC1c1cn(-c2ccccc2)nc1-c1ccc(C)cc1", "note": "(stereo not given)", "inhibition in vivo at 25 mg/kg": 110}, {"smiles": "CC(=O)N1N=C(c2ccc(F)cc2)CC1c1cn(-c2ccccc2)nc1-c1ccccc1", "note": "(stereo not given)", "inhibition in vivo at 25 mg/kg": 35}, {"smiles": "CC(=O)N1N=C(c2ccc(F)cc2)CC1c1cn(-c2ccccc2)nc1-c1ccc(F)cc1", "note": "(stereo not given)", "inhibition in vivo at 25 mg/kg": 43}, {"smiles": "Fc1ccc(C2=NN(c3ccccc3)C(c3cn(-c4ccccc4)nc3-c3ccccc3)C2)cc1", "note": "(stereo not given)", "inhibition in vivo at 25 mg/kg": 35}, {"smiles": "CC(=O)N1N=C(c2ccc(F)cc2)CC1c1cn(-c2ccccc2)nc1-c1cccc([N+](=O)[O-])c1", "note": "(stereo not given)", "inhibition in vivo at 25 mg/kg": 109}, {"smiles": "Fc1ccc(C2=NN(c3ccccc3)C(c3cn(-c4ccccc4)nc3-c3ccc(Br)cc3)C2)cc1", "note": "(stereo not given)", "inhibition in vivo at 25 mg/kg": 71}, {"smiles": "CC(=O)N1N=C(c2ccc(F)cc2)CC1c1cn(-c2ccccc2)nc1-c1ccc(Br)cc1", "note": "(stereo not given)", "inhibition in vivo at 25 mg/kg": 71}, {"smiles": "CC(=O)N1N=C(c2ccc(F)cc2)CC1c1cn(-c2ccccc2)nc1-c1ccc(Cl)cc1", "note": "(stereo not given)", "inhibition in vivo at 25 mg/kg": 44}, {"smiles": "Fc1ccc(C2=NN(c3ccccc3)C(c3cn(-c4ccccc4)nc3-c3ccc(F)cc3)C2)cc1", "note": "(stereo not given)", "inhibition in vivo at 25 mg/kg": 41}, {"smiles": "O=[N+]([O-])c1cccc(-c2nn(-c3ccccc3)cc2C2CC(c3ccc(F)cc3)=NN2c2ccccc2)c1", "note": "(stereo not given)", "inhibition in vivo at 25 mg/kg": 108}, {"smiles": "Cc1ccc(-c2nn(-c3ccccc3)cc2C2CC(c3ccc(F)cc3)=NN2c2ccccc2)cc1", "note": "(stereo not given)", "inhibition in vivo at 25 mg/kg": 110}, {"smiles": "CC(=O)Oc1ccccc1C(=O)O", "note": "[ASPIRIN]", "inhibition in vivo at 25 mg/kg": 119}, {"smiles": "COc1ccc(-c2nn(-c3ccccc3)cc2C2CC(c3ccc(F)cc3)=NN2c2ccccc2)cc1", "note": "(stereo not given)", "inhibition in vivo at 25 mg/kg": 66}, {"smiles": "Fc1ccc(C2=NN(c3ccccc3)C(c3cn(-c4ccccc4)nc3-c3ccc(Cl)cc3)C2)cc1", "note": "(stereo not given)", "inhibition in vivo at 25 mg/kg": 43}, {"smiles": "COc1ccc(-c2nn(-c3ccccc3)cc2C2CC(c3ccc(F)cc3)=NN2C(C)=O)cc1", "note": "(stereo not given)", "inhibition in vivo at 25 mg/kg": 66}]}]}
